Results reported in ChEMBL document CHEMBL1143162, “Synthesis and pharmacological evaluation of pyrazoline derivatives as new anti-inflammatory and analgesic agents” (Bioorg Med Chem Lett, 2008).

Tests used:
Rattus norvegicus [1] = assay: Antiinflammatory activity against carrageenan-induced hind paw edema in rat at 41 umol/kg, po after 3 hrs relative to flurbiprophen; format: functional
Procedure, shortened: (§1)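 Given orally to rats at a dose equimolar to 10 mg/kg (41 µmol/kg) of the reference drug. Paw-oedema % inhibition was calculated at both 3 h and 4 h after dosing.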

Rattus norvegicus [2] = assay: Antiinflammatory activity against carrageenan-induced hind paw edema in rat at 41 umol/kg, po after 4 hrs relative to flurbiprophen; format: functional; procedure, shortened: as §1
Gastric mucosa = assay: Inhibition of lipid peroxidation in mouse gastric mucosa tissue assessed as malondialdehyde level per 100 mg tissue relative to flurbiprophen; format: functional, tissue-based
Procedure, shortened: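 Animals receive the oral dose used in the ulcerogenic study, equimolar to 30 mg/kg flurbiprofen. Lipid peroxidation in the tissue is read as MDA content in nmol per 100 mg tissue, given as mean ± SEM (n = 6). Comparison is against the standard by ANOVA with Dunnett's test.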

Mus musculus [3] = assay: Ulcerogenic effect in mouse at 123 umol/kg, po relative to flurbiprophen; format: toxicity, organism-based; details: in vivo
Procedure, shortened: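 Acute ulcerogenic test with oral dosing at an amount equimolar to 30 mg/kg flurbiprofen. Gastric damage is scored as a severity index, given as mean ± SEM (n = 6). Comparison is against the standard by ANOVA with Dunnett's multiple comparison test.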

Mus musculus [4] = assay: Analgesic activity in mouse at 41 umol/kg, po by tail immersion method relative to flurbiprophen; format: functional
Procedure, shortened: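 Tail-immersion test in mice, oral dose of 41 µmol/kg. Tail reaction time (s) was read before dosing (0 h) and 4 h after dosing. % inhibition was calculated relative to each animal's pre-treatment value. n = 6, compared by paired Student's t test.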

Liver = assay: Hepatotoxicity in rat assessed as hepatocyte necrosis; format: toxicity, tissue-based; details: hepatocytes

Structure (SMILES) | Activity (Rattus norvegicus [1]) [%] | Activity (Rattus norvegicus [2]) [%] | Activity (Gastric mucosa) [nmol] | UI (Mus musculus [3]) | Activity (Mus musculus [4]) [%] | Activity (Liver)
COc1ccc(C2CC(c3ccc(-c4ccccc4)cc3)=NN2)cc1 (stereo not drawn) | 35.08 | 36.83 | – | – | – | –
COc1cc(OC)c(C2CC(c3ccc(-c4ccccc4)cc3)=NN2C(=O)c2ccccc2)c(OC)c1 (stereo not drawn) | 73.68 | 75.38 | 5.18 | 0.583 | 43.2 | Non-toxic
COc1ccc(C2CC(c3ccc(-c4ccccc4)cc3)=NN2C(=O)c2ccccc2)cc1 (stereo not drawn) | 40.34 | 47.36 | – | – | – | –
CN(C)c1ccc(C2CC(c3ccc(-c4ccccc4)cc3)=NN2)cc1 (stereo not drawn) | 33.33 | 36.84 | – | – | – | –
Cc1ccc(C2CC(c3ccc(-c4ccccc4)cc3)=NN2)cc1 (stereo not drawn) | 73.69 | 82.45 | 5.04 | 0.5 | 72.9 | Non-toxic
Clc1ccccc1C1CC(c2ccc(-c3ccccc3)cc2)=NN1 (stereo not drawn) | 31.57 | 31.57 | – | – | – | –
COc1ccc(C2CC(c3ccc(-c4ccccc4)cc3)=NN2)cc1OC (stereo not drawn) | 35.08 | 40.35 | – | – | – | –
O=C(c1ccccc1)N1N=C(c2ccc(-c3ccccc3)cc2)CC1c1ccc(Cl)cc1 (stereo not drawn) | 35.08 | 42.1 | – | – | – | –
c1ccc(-c2ccc(C3=NNC(c4ccccc4)C3)cc2)cc1 (stereo not drawn) | 35.08 | 38.6 | – | – | – | –
O=C(c1ccccc1)N1N=C(c2ccc(-c3ccccc3)cc2)CC1c1ccccc1 (stereo not drawn) | 28.06 | 33.32 | – | – | – | –
CC(C(=O)O)c1ccc(-c2ccccc2)c(F)c1 (stereo not drawn) [FLURBIPROFEN] | 73.68 | 80.69 | 7.51 | 1.666 | 69.5 | –
COc1ccc(C2CC(c3ccc(-c4ccccc4)cc3)=NN2C(=O)c2ccccc2)cc1OC (stereo not drawn) | 28.06 | 35.08 | – | – | – | –
CN(C)c1ccc(C2CC(c3ccc(-c4ccccc4)cc3)=NN2C(=O)c2ccccc2)cc1 (stereo not drawn) | 33.32 | 35.08 | – | – | – | –
COc1cc(OC)c(C2CC(c3ccc(-c4ccccc4)cc3)=NN2)c(OC)c1 (stereo not drawn) | 80.7 | 82.45 | 5.58 | 0.833 | 28.6 | –
Clc1ccc(C2CC(c3ccc(-c4ccccc4)cc3)=NN2)cc1 (stereo not drawn) | 22.8 | 28.06 | – | – | – | –
Cc1ccc(C2CC(c3ccc(-c4ccccc4)cc3)=NN2C(=O)c2ccccc2)cc1 (stereo not drawn) | 29.82 | 31.57 | – | – | – | –
O=C(c1ccccc1)N1N=C(c2ccc(-c3ccccc3)cc2)CC1c1ccccc1Cl (stereo not drawn) | 31.57 | 38.59 | – | – | – | –
